This is a sample that favours compounds with a hit; in the whole collection about 2.1% have one here.
PDI turbidity = inhibitors of human PDI, primary screen, biochemical, turbidity, single point, plate reader; Protein disulfide-isomerase (Homo sapiens), P07237; PDI insulin aggregation turbidity, A650, 90 min; inhibition, % at 10 µM; 350,000 compounds, 0.052% hits; AID 588391, 2011;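 active = mean inhibition across replicates of 30% or more, whatever share of single replicates reach that level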
ERp5 block = inhibitors of ERp5-driven insulin aggregation, primary screen, biochemical, turbidity, absorbance 650 nm, single point; inhibition, % at 9.99 µM; 350,000 compounds, 0.05% hits; 90 min;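 active = mean replicate inhibition above about 25%, with every replicate also reaching it, limit read from the data, passing the limit was not always enough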
FN deposition inh = inhibitors of fibronectin matrix deposition, primary screen, AH1F cells, Alexa488-fibronectin fluorescence, plate reader; AID 743247, 2014; inhibition, % at 12.6 µM; 350,000 compounds, 0.086% hits; AH1F fibroblasts, overnight;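 active = mean inhibition across replicates of 30% or more, regardless of how many single replicates reach that level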
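Material – AH1F fibroblast monolayer, labelled fibronectin deposition · Reagent – labelled fibronectin 24 nM · Timing – 1 h adhesion, overnight exposure · Measured by – fluorescence at 485 nm excitation, 525 nm emission · Read-out – inhibition of fibronectin deposition signal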
FGF22 binding = binders of human FGF22 protein, primary screen, FGF22 synaptogenesis inhibitor project, biophysical, thermal shift, single point; AID 651658, 2012; 340,000 compounds, 1.5% hits; activity (Tm shift, normalised), % at 9.99 µM; Fibroblast growth factor 22 (Homo sapiens), Q9HCT0; recombinant FGF22 thermal shift, SYPRO orange fluorescence; percent of sucrose octasulfate shift, DMSO zero;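 active = mean Tm shift, scaled 0 neutral to 100 positive control, at about 1.3% or above, every replicate too, limit read from the data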
Target sequence (Q9HCT0 whole entry, looked up): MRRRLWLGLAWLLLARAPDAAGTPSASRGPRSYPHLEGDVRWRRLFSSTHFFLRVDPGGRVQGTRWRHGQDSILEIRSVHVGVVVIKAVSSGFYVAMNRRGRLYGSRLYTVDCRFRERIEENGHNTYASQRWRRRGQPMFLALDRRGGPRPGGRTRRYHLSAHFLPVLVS
ARNT-TACC3 inh = disruptors of ARNT/TACC3 protein interaction, primary screen, biochemical, AlphaScreen, single concentration. Transforming acidic coiled-coil-containing protein 3 (Homo sapiens), Q9Y6A5. AlphaScreen His-ARNT PAS-B/GST-TACC3 binding, luminescence; TACC3 fragment carries E629A point mutation. inhibition, % at 9.99 µM. 390,000 compounds, 0.66% hits;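 active = mean inhibition of replicates at least 50% and at least half of replicates each reaching 50%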
AF4-AF9 inh = inhibitors of AF4 peptide binding to AF9, primary screen, biochemical, AlphaScreen, biotin-AF4 peptide, FLAG-AF9, single point. inhibition, % at 10 µM. 350,000 compounds, 0.47% hits. Protein AF-9 (Homo sapiens), P42568;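 active = every replicate reaching a set inhibition limit, whatever the replicate mean, cut at about 25% in these data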
Target sequence (P42568 whole entry, looked up): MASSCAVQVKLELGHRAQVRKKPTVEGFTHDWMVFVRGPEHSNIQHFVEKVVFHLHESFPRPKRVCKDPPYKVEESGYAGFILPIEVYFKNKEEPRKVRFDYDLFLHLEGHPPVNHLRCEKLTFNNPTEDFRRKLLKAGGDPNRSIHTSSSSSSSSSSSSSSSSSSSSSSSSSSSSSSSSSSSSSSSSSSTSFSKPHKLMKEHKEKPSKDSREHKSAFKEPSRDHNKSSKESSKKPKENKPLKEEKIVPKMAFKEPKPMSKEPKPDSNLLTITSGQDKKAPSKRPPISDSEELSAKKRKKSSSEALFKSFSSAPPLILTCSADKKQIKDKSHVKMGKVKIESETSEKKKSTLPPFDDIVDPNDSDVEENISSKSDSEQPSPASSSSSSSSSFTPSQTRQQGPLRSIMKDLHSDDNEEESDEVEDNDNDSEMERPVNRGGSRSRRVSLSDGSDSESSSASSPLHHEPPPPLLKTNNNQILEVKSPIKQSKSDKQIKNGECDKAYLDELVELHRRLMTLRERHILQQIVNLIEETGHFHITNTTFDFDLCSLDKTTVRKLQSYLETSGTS
Of the large screens only hits and unclear results are named; the others gave an inactive call; ! = not confirmed by another sample.

COc1ccc(-c2c(C)[nH]n3c(=O)c(Cc4ccccc4)c(C)nc23)cc1OC	ARNT-TACC3 inh 87
CCC(=O)N1CCCCN2[C@H](CO)[C@H](c3ccc(/C=C/c4ccccc4)cc3)[C@@H]2C1	none (no result: PDI turbidity, FN deposition inh)
O=C(Nc1ccc2c(c1)[C@H]1C[C@H](CC(=O)N3CCCCC3)O[C@@H](CO)[C@H]1O2)NC1CCCC1	none (no result: PDI turbidity)
CC(C)NC(=O)N(C)C[C@H]1Oc2ccc(NC(=O)CCCCCC(=O)Nc3ccccc3N)cc2CC(=O)N([C@@H](C)CO)C[C@@H]1C	none (no result: PDI turbidity, FN deposition inh)
O=C(CSc1ccc2nnc(-c3ccccn3)n2n1)Nc1ccc2c(c1)OCO2	ARNT-TACC3 inh 51
C/C=C/c1ccc([C@@H]2[C@@H](CO)N(C(=O)C3CCCCC3)C23CN(C(=O)NC(C)C)C3)cc1	none (no result: PDI turbidity, ARNT-TACC3 inh)
COc1ccc(-n2nnnc2SCC(=O)N(C)C2CCS(=O)(=O)C2)cc1 (stereo not given)	FGF22 binding 43.3
C[C@H]1CCCCO[C@H](CN(C)C)[C@@H](C)CN([C@@H](C)CO)C(=O)c2cc(NC(=O)c3ccncc3)ccc2O1	none (no result: PDI turbidity, FN deposition inh)
O=C(O)CN1CCc2ccccc2C1	FGF22 binding 43 (no result: FN deposition inh)
Cc1ccc(/C=C/C(=O)O)cc1S(=O)(=O)N1CCc2ccccc2C1	FGF22 binding 43
COC(=O)COc1cc(OCC(=O)OC)c2c(C)c(Cl)c(=O)oc2c1	none (no result: ERp5 block, FGF22 binding, AF4-AF9 inh)
O=S(=O)(c1ccccc1)c1ccc(C(F)(F)F)cn1	FGF22 binding 44
CN1[C@H](C(=O)NCCCN2CCOCC2)[C@@H](CO)[C@@H]2Cn3c(ccc(/C=C/c4ccccc4)c3=O)[C@@H]21	none (no result: PDI turbidity, ERp5 block, FN deposition inh, AF4-AF9 inh)
C[C@@H](NC(=O)C[C@@H]1CC[C@H](NC(=O)Nc2ccc3c(c2)OCO3)[C@@H](CO)O1)c1ccccc1	none (no result: PDI turbidity)
C=CC1=C(C(=O)O)N2C(=O)[C@@H](NC(=O)/C(=N\O)c3csc(N)n3)[C@H]2SC1 (stereo in doubt)	ARNT-TACC3 inh 64
CC(C)NC(=O)N(C)C[C@H]1Oc2ccc(NC(=O)c3ccncc3)cc2C(=O)N([C@@H](C)CO)C[C@H]1C	none (no result: PDI turbidity, FGF22 binding)
CN1C(=O)C(N=Nc2ccc([N+](=O)[O-])cc2)SC1=S (stereo not given)	AF4-AF9 inh 44
C[C@H](CO)N1C[C@H](C)[C@@H](CN(C)S(=O)(=O)c2ccc(F)cc2)Oc2c(NC(=O)NC3CCCCC3)cccc2C1=O	AF4-AF9 inh 49.0!
COC(=O)C[C@H]1CC[C@H]2[C@@H](COc3ccc(NC(=O)c4ccccc4OC)cc3C(=O)N2C)O1	none (no result: PDI turbidity, ARNT-TACC3 inh)
CC(=O)c1ccc(N2CCN(S(=O)(=O)c3cccc4nsnc34)CC2)cc1	FGF22 binding 43
Cc1ccc(NC(=O)Nc2ccc(Cl)cn2)cc1	none
O=C(C[C@H]1CC[C@H](NC(=O)c2ccc3c(c2)OCO3)[C@@H](CO)O1)NCc1ccc(Cl)cc1	none (no result: PDI turbidity, FN deposition inh)
COc1cc2oc(=O)cc(C)c2c(OC)c1OC	FGF22 binding 43 (no result: ARNT-TACC3 inh)
CCOc1ccc(NC(=S)NN2C(C)CCCC2C)cc1 (stereo not given)	none (no result: ERp5 block, FGF22 binding, AF4-AF9 inh)
NC(=S)NN=C1CCC(C2CCCCC2)CC1 (stereo not given)	none
O=[N+]([O-])c1cc(CN2CCCC2)c2cccnc2c1O	ARNT-TACC3 inh 77 (no result: ERp5 block, FN deposition inh, FGF22 binding, AF4-AF9 inh)
CN(C)c1ccc(C(=S)N2CCCCC2)cc1	FGF22 binding 43
CCCNC(=O)C[C@@H]1C[C@H]2c3cc(NC(=O)CC4CC4)ccc3O[C@H]2[C@H](CO)O1	ERp5 block 62 (no result: PDI turbidity)
O=C(C[C@@H]1C=C[C@@H](NC(=O)c2ccc(F)cc2)[C@H](CO)O1)NCCc1ccccc1	none (no result: PDI turbidity)
O=C1OC(c2ccccc2)(c2ccccc2)c2ccsc21	FGF22 binding 44.1 (no result: ARNT-TACC3 inh)
O=C(NC(Cc1ccc(O)cc1)C(=O)N=Nc1c(O)[nH]c2ccccc12)c1ccccc1 (stereo not given)	PDI turbidity 44.9
O=C(CN=C1NS(=O)(=O)c2ccccc21)OCC(=O)c1cc(F)ccc1F	FGF22 binding 43.0
C[C@H]1CN([C@@H](C)CO)C(=O)c2cc(C#CC3CC3)cnc2O[C@@H]1CN(C)S(C)(=O)=O	none (no result: PDI turbidity)
NS(=O)(=O)c1ccc(NC(=O)COC(=O)COc2ccccc2)cc1	none
COc1ccc(Nc2c([N+](=O)[O-])ccc3c2=NC2(CCCCC2)N=3)cc1	AF4-AF9 inh 34
COc1ccc(C(=O)On2c(-c3ccc(Br)cc3)nc3ccccc3c2=O)cc1	none (no result: ARNT-TACC3 inh)
C[C@@H]1CN([C@@H](C)CO)S(=O)(=O)c2ccc(C#CC3CC3)cc2O[C@H]1CN(C)C(=O)C1CCCCC1	none (no result: PDI turbidity, ERp5 block, FGF22 binding, ARNT-TACC3 inh, AF4-AF9 inh)
C[C@H]1CN([C@@H](C)CO)C(=O)Cc2cc(NS(C)(=O)=O)ccc2O[C@H]1CN(C)C(=O)Nc1cccc2ccccc12	none (no result: PDI turbidity, FN deposition inh)
CS(=O)(=O)c1ccc2nc(NC(=O)c3cc(-c4ccccc4)nn3-c3ccccc3)sc2c1	FGF22 binding 43
C[C@H]1CCCCO[C@H](CN(C)Cc2ccc(C(F)(F)F)cc2)[C@@H](C)CN([C@@H](C)CO)C(=O)c2cc(N(C)C)ccc2O1	AF4-AF9 inh 33 (no result: PDI turbidity, FN deposition inh)
Cc1ccc([N+](=O)[O-])cc1S(=O)(=O)N1CCN(C)CC1	none
COc1cc(N2C(=O)C=CC2=O)c(OC)cc1Cl	FN deposition inh 35
COCC(=O)Nc1ccc2c(c1)C(=O)N(C)[C@H]1CC[C@@H](CC(=O)NCC3CCCCC3)O[C@H]1CO2	none (no result: PDI turbidity)
CC(C)NC(=S)N/N=C/c1cc(Br)ccc1O	ARNT-TACC3 inh 53 (no result: ERp5 block, FGF22 binding, AF4-AF9 inh)
CC1=Nc2ccccc2N=C(N)C1c1ccccc1 (stereo not given)	FGF22 binding 44
COC(CNC(=O)C1CCCN(S(=O)(=O)c2c(C)noc2/C=C/c2cccs2)C1)OC (stereo not given)	FGF22 binding 1.4
O=S(=O)(c1ccc(N2CCN(S(=O)(=O)c3ccccc3)CC2)nc1)N1CCCC1	FGF22 binding 43.1
COc1cc(C(=O)Nc2ccc3nc(N4CCN(C)CC4)cc(C)c3c2)cc(OC)c1OC	none
Cc1ccccc1NC(=S)N/N=C/c1ccc(O)cc1O	ARNT-TACC3 inh 58

Screening data as filed in PubChem.
